Assay results of several laboratories.
Matrix: plasma

CO[C@H]1CC[C@H](N2C(=O)CNc3ncc(-c4ccc(C(C)(C)O)nc4)nc32)CC1 — half-life (human; oral, 45 mg, patients): 292 min
CC(C)(O)c1ccccc1-c1ccc2[nH]c(/C=C/c3ccc(C(F)(F)F)cc3)nc2c1 — half-life (male human; oral, 120 mg, single dose, fasted, healthy volunteers): 3780 min
c1cnc2ccc(Nc3nc(NC4CC4)c4nc[nH]c4n3)cc2c1 — half-life (human; oral, 50 mg/m², patients): 120 min
CC(C)(Sc1ccncc1-c1ccc(C#N)c2ccccc12)C(=O)O — half-life (male human; oral, 40 mg, single dose, fasted, healthy volunteers): 571 min
Cn1cc(-c2ccc(S(=O)(=O)[C@@H]3C[C@@H](C(=O)NC4(C#N)CC4)N(C(=O)C4(C(F)(F)F)CC4)C3)c(C(F)(F)F)c2)cn1 — half-life (human; oral, 3 mg, single dose, fasted, healthy volunteers): 341 min
COc1cc(C(=O)NC2CCN(C)CC2)c(F)cc1Nc1ncc(C(F)(F)F)c(Oc2cccc3c2C(=O)N(C)C3)n1 — half-life (human; oral, 100 mg, multiple doses, once daily, patients): 1130 min
COc1ccc([C@@H]2CN(C(=O)[C@@H](O)CO)C[C@@]2(C)[C@@H](C)O)cc1OC1CN(c2ccc(C)cn2)C1 — half-life (human; oral, 40 mg, single dose, healthy volunteers): 726 min
CO[C@@H]1[C@H](OC(=O)N2CC(CCN3CCOCC3)C2)CC[C@]2(CO2)[C@H]1[C@@]1(C)O[C@@H]1CC=C(C)C — half-life (human; subcutaneous, 3.6 mg, single dose, healthy volunteers): 28.2 min
CC(C)n1cc(C#N)c2cc(-n3cc(C(=O)O)cn3)ccc21 — half-life (human; oral, 10 mg, single dose, fasted, healthy volunteers): 306 min
C[C@@H](Nc1cc(F)cc(F)c1)c1cc(C(=O)N(C)C)cc2c(=O)cc(N3CCOCC3)oc12 — half-life (human; oral, 240 mg, single dose, patients): 374 min
COCCOc1cnc2ccn([C@H](C)c3nnc4c(F)cc(-c5cnn(C)c5)cn34)c(=O)c2c1 — half-life (human; oral, 100 mg, multiple doses, once daily, patients): 546 min
